Rows were chosen to be rich in hits. Some 3.7% of all compounds tested hit in one or more screens of this group.
SR-BI DiI-HDL act = enhances SR-BI lipid uptake from DiI-HDL. CHO ldlA[mSR-BI] cells, DiI-HDL uptake fluorescence, 3 h; 100 = double the neutral-control signal. AID 504775. hit rate 0.096% among 320,000. activation, % at 12.5 µM;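 active = mean replicate activation of at least 60% and every replicate at or above 60%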;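 note: 0% = median plate neutral-control signal and 100% = twice that signal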
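Assay system: LDL receptor-deficient CHO ldlA cells overexpressing murine SR-BI / Medium: BSA-supplemented, HEPES-buffered Ham's F12, pH 7.4 / Probe or stimulus: DiI-labelled HDL at 10 µg/mL final / Timing: compound with DiI-HDL co-incubation, 3 h at 37 °C / Technique: bottom-read cell fluorescence after medium removal, ex 550/em 595 nm / Measure: HDL uptake via cellular fluorescence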
AHR act = human AHR activation | activation, % at 5 µM | AID 2796 | P35869 | hit rate 2.5% among 320,000 | AHR-responsive luciferase reporter cells, luminescence; in the data active = activation above about 47%;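 note: 0% = vehicle wells and 100% = reference agonist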
GAA850 FXN act = frataxin GAA850 promoter activation; activation, % at 6 µM; HEK293 lucGAA850 FXN promoter luciferase reporter, 24 h; percent of 10 µM SAHA response; hit rate 0.56% among 360,000;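 active = activation above the average of all compounds screened plus 3 SD, cutoff fixed separately per campaign, cut at about 7.5% in these data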;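 note: 0% = DMSO wells and 100% = 10 µM SAHA wells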
SR-BI DiI inh = blocks mouse SR-BI lipid uptake from DiI-HDL. hit rate 0.96% among 320,000. ldlA[mSR-BI] CHO cells, DiI-HDL uptake fluorescence, 3 h. Q61009. inhibition, % at 12.5 µM;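 active = mean replicate inhibition of at least 70% and a set share of replicates each scoring 70 or more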;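 note: 0% = median of neutral control wells and 100% = median of positive control wells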
JMJD2C inh = human JMJD2C demethylase inhibition. Q9H3R0. GST-JMJD2C(1-420) H3K9me3 demethylation, DELFIA europium. inhibition, % at 2.35 µM. hit rate 0.069% among 330,000;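 active = more than half of a compound's replicate wells show inhibition beyond 50%, single wells judged on their own value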;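 note: signal counts dimethyl H3K9 product captured on neutravidin plate; 0% = median of DMSO wells and 100% = 0.3 times that DMSO median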
AHR act confirm = human AHR activation, confirmation | human cells, AHR-responsive luciferase reporter, luminescence | shares compounds with AHR act | hit rate 87% among 2,300 | activation, % at 9 µM; in the data active = activation above about 49%;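 note: HepG2 hepatoma cells carrying a DRE-driven firefly luciferase reporter; 0% = vehicle wells and 100% = reference agonist wells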
PXR counter = activates human PXR in AHR activator counter-screen; hit rate 88% among 2,300; activation, % at 11.6 µM; shares compounds with AHR act; cell-based PXR reporter, luciferase luminescence; in the data active = activation above about 11%;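 note: human hepatoma DPX-2 cells expressing full-length human PXR; 0% = DMSO and 100% = reference agonist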
Active calls of the source: *; · = not tested or not shown.

SMILES	SR-BI DiI-HDL act	AHR act	GAA850 FXN act	SR-BI DiI inh	JMJD2C inh	AHR act confirm	PXR counter
CCCCCC(=O)Nc1nc(C)c(-c2csc(Nc3ccccc3OC)n2)s1	-32.7	84.9*	0.2	32.7	3.1	96.4*	50.5*
O=c1[nH]c(-c2ccc(O)cc2)nc2scc(-c3cccs3)c12	·	123.9*	6.3	·	7.2	86.5*	22.7*
COc1ccc(N(CC(=O)N2CCOCC2)S(C)(=O)=O)cc1Cl	20.0	-3.2	-0.2	-20.0	-1.9	·	·
CCc1nnc(NC(=O)CSc2nc(C)cc(C)c2C#N)s1	-9.0	101.9*	2.0	9.0	-5.4	62.5*	45.1*
CC(=O)N/N=C/c1cc(C(C)(C)C)cc(/C=N/NC(C)=O)c1O	-33.8	81.6*	-0.8	33.8	-13.7	82.9*	22.1*
CC1Oc2ccccc2OC1C(=O)Nc1nccs1 (stereo not drawn)	-0.8	79.7*	2.5	0.8	1.8	105.3*	10.2*
COc1ccc2c(c1)O[C@H](c1ccc3c(c1)OCO3)[C@@H](O)C2=O	4.1	86.7*	4.4	-4.1	-4.8	94.8*	26.1*
CCOc1ccc(NC(=O)COC(=O)c2c(OC)cccc2OC)cc1	-2.1	3.2	-1.1	2.1	3.1	·	·
CC(=O)Nc1ccc(S(=O)(=O)Nc2ccc3c(c2)OCCO3)cc1Cl	-6.8	0.7	-0.1	6.8	-9.8	·	·
CCOc1ccccc1NC(=S)Nc1ncccc1C	-12.6	121.8*	-3.9	12.6	3.3	80.6*	52.4*
Cc1oc(-c2cccc(F)c2)nc1CN(Cc1ccccc1)C[C@@H]1CCC(=O)N1	-19.7	4.8	-1.8	19.7	4.1	·	·
O=C(N/N=C\c1cc2c(cc1Cl)OCO2)c1cccnc1	-24.9	80.0*	-1.0	24.9	-15.0	79.3*	13.3*
C/C(=N\Nc1nc2ccccc2s1)c1ccc2c(c1)OCO2	-0.9	89.8*	2.5	0.9	0.4	111.8*	31.4*
Cc1cc(C)nc(Nc2ncc(O)n2-c2ccc(C)c(C)c2)n1	6.6	7.3	-0.5	-6.6	1.4	·	·
COc1ccc(OC)c(NC(=O)COC(=O)CCS(=O)(=O)c2ccc(Cl)cc2)c1	-0.2	3.0	1.0	0.2	3.2	·	·
CCN(CC)C(=O)Cn1cc(C(=O)C(=O)N2CCN(c3ccccc3)CC2)c2ccccc21	-8.3	2.2	-0.8	8.3	-8.5	·	·
N#Cc1c(N)nc(N)nc1Nc1ccc(Br)cc1	-12.4	83.2*	4.3	12.4	8.5	72.2*	17.4*
Cc1nc(SCc2nc3c(F)cccc3[nH]2)c2oc3ccccc3c2n1	-6.3	80.3*	5.2	6.3	·	80.2*	39.9*
Cn1c(=O)n(CCc2ccccc2)c(=O)c2c1ncn2Cc1ccccc1	-2.9	80.6*	-2.3	2.9	-0.1	94.5*	28.1*

Compound activity deposited in PubChem BioAssay by several laboratories.
